The results in this text go back to ChEMBL document CHEMBL1141288, “Antimalarial and antituberculous poly-O-acylated jatrophane diterpenoids from Pedilanthus tithymaloides” (J Nat Prod, 2007).

The subject of test [1] is Mycobacterium tuberculosis. Put plainly: Antitubercular activity against Mycobacterium tuberculosis H37Ra by alamar blue microplate assay. The test is classed as functional. (Alamar Blue is a resazurin reagent that responds to reducing activity.)
Test [2] deals with Plasmodium falciparum. Put plainly: Antimalarial activity against Plasmodium falciparum K1 by microculture radioisotope assay. The format is functional, organism-based. The method, boiled down:
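The P. falciparum K1 strain is multidrug-resistant and was kept in continuous culture. In vitro activity was measured by the microculture radioisotope technique.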

Test [3] relates to Candida albicans. Put plainly: Antifungal activity against Candida albicans ATCC 90028 at 50 ug/mL by tetrazolium/formazan assay. The test is classed as functional, organism-based. The procedure, abridged:
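Candida albicans ATCC 90028 tested with a tetrazolium/formazan assay. Compounds were run at 50 µg/mL. Amphotericin B served as the positive control and DMSO as the negative control.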

Test [4] relates to Plasmodium falciparum. Put plainly: Antimalarial activity against Plasmodium falciparum K1 at 10 ug/mL by microculture radioisotope assay. The test is classed as functional, organism-based.
Test [5] deals with Candida albicans. The experiment in a line: Antifungal activity against Candida albicans ATCC 90028 by tetrazolium/formazan assay. The format is functional, organism-based.

Structures are written as SMILES. Converted amounts (≈) assume the structure as drawn. The source made the active and inactive calls. The calls are words filed in the database; no cut-off is given here.

Regarding `CC(=O)O/C1=C(\C)[C@@H](O)[C@H]2[C@@H](OC(=O)c3ccccc3)[C@@H](C)[C@H](OC(C)=O)[C@]2(OC(C)=O)[C@H](OC(C)=O)/C(C)=C/CC(C)(C)[C@@H](OC(C)=O)[C@H]1OC(C)=O`, in test [1], it took 50 µg/mL (≈ 65.9 µM) to inhibit growth (MIC). Moreover, half-maximal inhibition in test [2] (IC50) required 5.8 µM. The outcome in test [3] was inactive.
As to `NNC(=O)c1ccncc1` [ISONIAZID], the MIC in test [1] amounted to 0.1 µg/mL (≈ 0.729 µM).
For the compound `CC(=O)O/C1=C(\C)[C@@H](O)[C@H]2[C@@H](OC(=O)c3ccccc3)[C@@H](C)[C@H](O)[C@]2(OC(C)=O)[C@H](OC(C)=O)/C(C)=C/CC(C)(C)[C@@H](OC(C)=O)[C@H]1OC(C)=O`, the MIC in test [1] was found to be 100 µg/mL (≈ 140 µM). The midpoint of inhibition in test [2], the IC50, lay at 6 µM.
`C[C@H]1[C@@H](O)O[C@@H]2O[C@@]3(C)CC[C@H]4[C@H](C)CC[C@@H]1[C@@]24OO3` [ARTENIMOL] had an IC50 in test [2] of 0.0036 µM.
For `CC(=O)O[C@H]1C[C@@H](O)/C(C)=C\[C@H]2[C@@H](OC(=O)c3ccccc3)[C@@H](C)[C@H](O)[C@]2(OC(C)=O)[C@H](O)[C@@](C)(O)/C=C/C1(C)C`, the MIC in test [1] was found to be 100 µg/mL (≈ 174 µM). The result in test [4] and in test [3] was inactive.
For `C[C@@H]1[C@H](O)[C@@H](C)/C=C/C=C/C=C/C=C/C=C/C=C/C=C/[C@H](O[C@@H]2O[C@H](C)[C@@H](O)[C@H](N)[C@@H]2O)C[C@@H]2O[C@](O)(C[C@@H](O)C[C@@H](O)[C@H](O)CC[C@@H](O)C[C@@H](O)CC(=O)O[C@H]1C)C[C@H](O)[C@H]2C(=O)O` (stereo in doubt) [AMPHOTERICIN B], 0.068 µg/mL (≈ 0.0736 µM) corresponded to half-maximal inhibition in test [5] (IC50).
`CC(=O)O[C@@H]1/C(C)=C/CC(C)(C)[C@@H](OC(C)=O)[C@@H](OC(C)=O)C(=O)/C(C)=C\[C@H]2[C@@H](OC(=O)c3ccccc3)[C@@H](C)[C@H](OC(C)=O)[C@]12OC(C)=O`: the MIC in test [1] worked out at 50 µg/mL (≈ 71.6 µM). Moreover, the IC50 in test [2] stood at 4 µM.
Consider `NC[C@H]1O[C@H](O[C@H]2[C@H](O)[C@@H](O[C@H]3O[C@H](CO)[C@@H](O)[C@H](N)[C@H]3O)[C@H](N)C[C@@H]2N)[C@H](O)[C@@H](O)[C@@H]1O` [KANAMYCIN], for which, in test [1], the MIC was found to be 2.5 µg/mL (≈ 5.16 µM).
Consider `CC(=O)O[C@H]1C[C@@H](OC(=O)c2ccccc2)/C(C)=C\[C@H]2[C@@H](OC(=O)c3ccccc3)[C@@H](C)[C@H](O)[C@]2(OC(C)=O)[C@H](O)[C@@](C)(O)/C=C/C1(C)C`, for which the MIC in test [1] was 12.5 µg/mL (≈ 18.4 µM). In test [2], this compound returned an IC50 of 5.9 µM. Also, in test [3], the result was inactive.

The term MIC denotes the lowest concentration found to suppress growth. High values mean a need for much substance, low ones inhibition by little substance. What is called IC50 is the concentration that inhibits the measured activity by half.
